Rows were chosen to be rich in hits. Some 4.8% of all compounds tested hit in one or more screens of this group.
PAFAH1B3 FP inh: PAFAH1B3 enzyme inhibitors, primary screen, biochemical, fluorescence polarization, human | AID 492972, 2010 | inhibition, % at 3.39 µM | recombinant PAFAH1B3, FP-rhodamine probe | hit rate 0.28% among 340,000 | Platelet-activating factor acetylhydrolase IB subunit alpha1 (Homo sapiens), Q15102;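 active = inhibition above the screen-wide average of all tested compounds plus 3 SD, cut at about 25% in these data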;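 also: 0% = enzyme with DMSO only and 100% = wells lacking PAFAH1B3 protein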
Target sequence (Q15102 whole entry, looked up): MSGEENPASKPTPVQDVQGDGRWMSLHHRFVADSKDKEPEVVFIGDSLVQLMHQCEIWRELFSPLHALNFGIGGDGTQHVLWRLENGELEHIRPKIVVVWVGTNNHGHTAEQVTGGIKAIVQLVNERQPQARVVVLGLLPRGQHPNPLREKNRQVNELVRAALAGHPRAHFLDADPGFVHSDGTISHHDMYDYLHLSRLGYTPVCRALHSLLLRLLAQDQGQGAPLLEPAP
PAFAH1B2 inh: PAFAH1B2 enzyme inhibitors, primary screen, biochemical, fluorescence polarization, human; Platelet-activating factor acetylhydrolase IB subunit alpha2 (Homo sapiens), P68402; recombinant PAFAH1B2, FP-rhodamine activity probe; inhibition, % at 3.39 µM; hit rate 1.2% among 340,000;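 active = inhibition above the mean of all tested compounds plus 3 SD, cut at about 24% in these data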;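 also: 0% = enzyme with DMSO and 100% = wells lacking PAFAH1B2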
Target sequence (P68402 whole entry, looked up): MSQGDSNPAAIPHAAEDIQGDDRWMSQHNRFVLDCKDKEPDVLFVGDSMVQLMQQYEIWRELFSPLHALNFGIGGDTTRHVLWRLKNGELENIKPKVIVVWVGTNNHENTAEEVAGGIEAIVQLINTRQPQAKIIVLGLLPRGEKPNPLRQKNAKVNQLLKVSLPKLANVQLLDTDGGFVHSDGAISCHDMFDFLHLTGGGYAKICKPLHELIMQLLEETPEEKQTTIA
PAFAH2 inh: PAFAH2 enzyme inhibitors, primary screen, biochemical, fluorescence polarization, human; hit rate 0.99% among 340,000; inhibition, % at 3.39 µM; recombinant PAFAH2, FP-rhodamine activity probe; Platelet-activating factor acetylhydrolase 2, cytoplasmic (Homo sapiens), Q99487;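 active = inhibition above the mean over all tested compounds plus 3 SD, cut at about 30% in these data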;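 also: inhibitors block probe labeling of enzyme so polarization drops; 0% = enzyme with DMSO and 100% = wells lacking PAFAH2 protein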
GRIN3A LBD mod: binders of NR3A ligand-binding domain, primary screen, biophysical, differential scanning fluorimetry, uHTS; Glutamate receptor ionotropic, NMDA 3A (GRIN3A) ligand-binding domain; NR3A LBD differential scanning fluorimetry, Tm shift; 0% = protein alone, 100% = glycine-bound protein; Tm shift relative to glycine control, % at 25 µM; hit rate 2.5% among 340,000;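 active = melting temperature shift of at least 10% of the positive control shift, at one fixed dose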
pPAFAH FP inh: pPAFAH enzyme inhibitors, primary screen, biochemical, fluorescence polarization, human; recombinant pPAFAH, FP-rhodamine probe fluorescence polarization; inhibition, % at 3.39 µM; hit rate 1.5% among 330,000;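 active = inhibition above the mean inhibition across the screen plus 3 SD, cut at about 25% in these data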;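 also: inhibitors block binding of the rhodamine activity-based probe so polarization drops; 0% = enzyme with DMSO and 100% = wells lacking pPAFAH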
UCH37 DUB inh: inhibitors of human UCH37 deubiquitinase, primary screen, biochemical, Ub-AMC cleavage, fluorescence; Ubiquitin carboxyl-terminal hydrolase isozyme L5 (Homo sapiens), Q9Y5K5; purified proteasome/UCH37; hit rate 0.33% among 330,000; inhibition, % (no concentration beside the values); AID 588478, 2011;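 active = mean inhibition over replicate wells above about 20%, limit read from the data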;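 also: 0% = compound-free wells with enzyme and 100% = wells lacking proteasome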
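Assay system: Proteasome-bound UCH37. Buffer or medium: pH 7.4 Tris-HCl (50 mM) with ovalbumin, ATP-MgCl2, DTT. Incubation: 30 min preincubation with enzyme, 25 min cleavage at room temperature. Measured by: fluorescence, ex 355 nm, em 460 nm. Read-out basis: percent inhibition. Control set: wells without proteasome as full block, compound-free enzyme plus substrate as uninhibited.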
* = called active by the depositor; i = inactive; x = no result shown.

SMILES	PAFAH1B3 FP inh	PAFAH1B2 inh	PAFAH2 inh	GRIN3A LBD mod	pPAFAH FP inh	UCH37 DUB inh
Brc1ccc(C=NNc2ccccc2)cc1	x	x	x	x	x	7
COc1ccccc1N(CC(=O)NN=Cc1ccccc1C(=O)O)S(C)(=O)=O	x	x	x	x	x	6
O=C(CCn1c(=O)c2cccn2c2cccnc21)NCc1cccc(Cl)c1	-3	-4	-3	10*	6	-7
Nc1nnc(CC(=O)NN=Cc2ccc(-c3cccc(Cl)c3)o2)s1	x	x	x	x	x	-12
COc1ccc(OC)c(Nc2nc(-c3ccccc3O)nc3ccccc23)c1	2	-1	3	-3	5	6
CCCCN(C(=O)COC(=O)COc1c(C)cc(C)cc1C)c1c(N)n(CCC)c(=O)[nH]c1=O	5	3	2	32*	3	1
O=C(NN=Cc1ccc2cccc(OCc3ccccc3)c2n1)c1ccc(Cl)cc1	x	x	x	x	x	-314
COc1ccccc1NS(=O)(=O)c1ccc(NN=C(C)C(C)C)c([N+](=O)[O-])c1	x	x	x	x	x	3
Cc1ccc(C(=O)Nc2ccncc2)cc1[N+](=O)[O-]	3	-2	0	2	-4	1
CCNc1nc(CN2CCOCC2)nc2sc3c(c12)CCC3	0	2	12	-2	-1	-7
N#CC(c1ccc(Cl)cc1)c1ncc(C(F)(F)F)cc1Cl (stereo not given)	9	1	-3	14*	0	3
NC(=O)CCC(NS(=O)(=O)c1ccc(Cl)cc1)C(=O)NCc1ccc(Cl)cc1 (stereo not given)	4	24*	2	0	1	2
CCC1CN(C(=O)NCc2ccc(C)cc2)c2cc(C)ccc2O1 (stereo not given)	6	-5	-4	1	x	4
CC(=O)c1cccc(NC(=O)/C=C/c2ccc(S(=O)(=O)N3CCOCC3)cc2)c1	8	0	-2	5	1	5
Cc1cc(C(=O)Nc2ccc(Nc3ccccc3)cc2)ccc1[N+](=O)[O-]	11	2	-2	12*	17	4
O=C(CC(=O)Nc1ccccc1[N+](=O)[O-])Nc1ccccc1[N+](=O)[O-]	1	1	1	-3	-3	4
O=C(O)c1cccc(NC(=S)NN=Cc2cccnc2)c1	x	x	x	x	x	4
CC1CCC(NC(=O)c2cccc(S(=O)(=O)N3CCN(C)CC3)c2)CC1 (stereo not given)	4	26*	5	0	4	1
Cn1c(CNS(=O)(=O)c2ccc(Br)cc2)n[nH]c1=S	10	24*	4	-1	7	0
O=C(COC(=O)c1ccc(F)c(S(=O)(=O)N2CCOCC2)c1)NC1CC1	-1	3	27	0	-3	3
Cc1ccc(C=NNC(=O)c2cc3c(ccc4ccccc43)o2)o1	x	x	x	x	x	-226
O=S(=O)(Nc1ccc(-n2cccc2)cc1)c1ccc(Cl)cc1Cl	6	16	-2	14*	2	3
CC(CC(=O)NCc1ccccc1Cl)=NNC(=O)c1ccccn1	x	x	x	x	x	1
COc1cccc(/C=C2/SC(=S)N(CC(=O)NNC(=O)c3ccccc3O)C2=O)c1	-30	-17	-39	15*	21	5
O=S(=O)(Nc1ccc(Cc2ccncc2)cc1)c1ccc(Cl)c(Cl)c1	6	8	0	-2	25*	3
SMILES	PAFAH1B3 FP inh	PAFAH1B2 inh	PAFAH2 inh	GRIN3A LBD mod	pPAFAH FP inh	UCH37 DUB inh
O=C(O)c1ccc(NN=Cc2ccc(-c3cc(Cl)ccc3Cl)o2)cc1	x	x	x	x	x	-57
COc1ccc(N2CCN(S(=O)(=O)c3c(C)n(C)c(=O)n(C)c3=O)CC2)cc1	9	5	-4	11*	6	1
COc1cccc(S(=O)(=O)N2CCN(Cc3ccc4c(c3)OCO4)CC2)c1	-1	-1	3	14*	4	2
O=C(N=Nc1c(O)n(Cc2ccccc2)c2ccccc12)c1ccc(O)cc1	6	5	-14	4	5	7
CCOC(=O)COc1cc(N2C(=O)CSCC2=O)c(Cl)cc1Cl	3	8	5	2	3	4
Cc1ccccc1Cc1c(C)nc2c(C(=O)NCc3ccco3)cnn2c1C	-7	-2	-2	-7	27*	-85
CCN(Cc1ccccc1)c1ccc(/C=N/NC(=S)NC(C)C)cc1	13	26*	0	-6	22	x
Cc1c(N2C(=O)/C(=C3/C(=O)N(C)c4ccccc43)SC2=S)c(=O)n(-c2ccccc2)n1C	5	-5	-1	-3	0	5
CCOC(=O)NN=C1CCS(=O)(=O)c2ccc(Cl)cc21	x	x	x	x	x	0
CC(C)c1c(O)ccc2c1CC[C@H]1C(C)(C)CCC[C@]21C	5	21	-8	22*	x	x
Cc1ccc(S(=O)(=O)N[C@H](C(=O)OCC(=O)NC(=O)C2CCCCC2)C(C)C)cc1	9	7	1	23*	2	1
O=C(NCc1ccco1)c1ccccc1NS(=O)(=O)c1ccc(Br)s1	8	14	15	-4	28*	5
Cc1ccc(-c2cc(C(=O)N/N=C/c3ccc(Cl)cc3)n[nH]2)o1	2	1	-10	31*	-2	x
CC1Cc2ccccc2N1S(=O)(=O)c1cccc(C(=O)OCC(=O)NC2CCS(=O)(=O)C2)c1 (stereo not given)	-4	26*	17	0	11	0
COc1ccccc1NC(=O)Nc1ccc(Cl)c(S(=O)(=O)Nc2ccccc2OC)c1	10	2	3	11*	0	0
Cc1ccc(C=NNc2ccc3ccccc3n2)o1	x	x	x	x	x	-28
Cc1cccc(C=NNC(=O)c2cccc([N+](=O)[O-])c2)n1	x	x	x	x	x	5
O=C(N/N=C/c1cccs1)c1cccc(NC(=O)c2ccccc2Cl)c1	4	6	1	-2	-2	x
CCCCOCCCNC(=O)Cc1cccs1	5	1	18	11*	5	1
Nc1nc2ccccc2n1/N=C/c1ccc(-c2ccccc2)o1	8	1	3	30*	6	x
Cc1ccc(NC(=O)c2nc[nH]c2C(=O)NCCCNC(=O)c2[nH]cnc2C(=O)Nc2ccc(C)cc2)cc1	-5	2	-16	7	1	x

Source: PubChem BioAssay (several laboratories)
